Active and inactive are the calls of the source. The rule behind the calls is not given here.
How the values were obtained:
[1] = biological target: T1, Sialic acid-binding Ig-like lectin 14 (Homo sapiens) (UniProt Q08ET2); experiment: Binding affinity to recombinant human Fc-fused siglec-14 by fluorescence based glycan microarray analysis
T1 sequence (whole entry): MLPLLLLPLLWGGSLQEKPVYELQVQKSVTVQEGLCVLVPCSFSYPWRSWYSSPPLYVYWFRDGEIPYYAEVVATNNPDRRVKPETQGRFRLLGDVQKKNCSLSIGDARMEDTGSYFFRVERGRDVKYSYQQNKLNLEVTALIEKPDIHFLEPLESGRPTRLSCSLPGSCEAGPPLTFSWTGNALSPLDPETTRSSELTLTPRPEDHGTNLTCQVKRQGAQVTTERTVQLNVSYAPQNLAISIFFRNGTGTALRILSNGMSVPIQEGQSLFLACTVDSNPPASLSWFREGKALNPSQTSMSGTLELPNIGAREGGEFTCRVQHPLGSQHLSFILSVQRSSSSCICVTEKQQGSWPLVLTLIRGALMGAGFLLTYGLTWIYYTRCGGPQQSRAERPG
Procedure, shortened: (§1)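 Azidoglycans CuAAC-coupled onto alkyne-modified glass (10% zwitterionic silane mix), five replicate spots each, remaining alkynes capped with azido-ethylene glycol. Slides blocked 0.5 h in 3% BSA/PBS, then probed 1 h at rt with Fc-Siglec (10 µg/mL) premixed 1:1 with Fc-specific anti-human IgG-Cy3 (10 µg/mL) in PBS/0.1% BSA. After PBST washes, Cy3 fluorescence was scanned and averaged over replicates.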

[2] = biological target: T2, Sialic acid-binding Ig-like lectin 7 (Homo sapiens, UniProt Q9Y286); experiment: Binding affinity to recombinant human Fc-fused siglec-7 after 1 hr by fluorescence based glycan microarray analysis
Procedure, shortened: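 Surface KD determination on the same glycan microarray. Fc-Siglec-7 was applied at 0.735–588 nM (13 concentrations) for 1 h at rt and washed with PBST, then detected with anti-human IgG-Cy3 (10 µg/mL) for 0.5 h. Fluorescence was plotted against Siglec concentration and fitted to y = Bmax·x/(KD + x).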

[3] = biological target: T2, Sialic acid-binding Ig-like lectin 7; experiment: Binding affinity to recombinant human Fc-fused siglec-7 expressed in CHO cells measured over 180 secs; format: cell-based
[4] = biological target: T2, Sialic acid-binding Ig-like lectin 7; experiment: Binding affinity to recombinant human Fc-fused siglec-7 by fluorescence based glycan microarray analysis; procedure, shortened: as §1
[5] = biological target: Sialic acid-binding Ig-like lectin 9 (Homo sapiens) (UniProt Q9Y336); experiment: Binding affinity to recombinant human Fc-fused siglec-9 by fluorescence based glycan microarray analysis; procedure, shortened: as §1
[6] = biological target: B-cell receptor CD22 (Homo sapiens) (UniProt P20273); experiment: Binding affinity to recombinant human Fc-fused siglec-2 by fluorescence based glycan microarray analysis; procedure, shortened: as §1
[7] = biological target: T3, Sialic acid-binding Ig-like lectin 15 (Homo sapiens) (UniProt Q6ZMC9); experiment: Binding affinity to recombinant human Fc-fused siglec-15 by fluorescence based glycan microarray analysis; procedure, shortened: as §1
T3 sequence (whole entry): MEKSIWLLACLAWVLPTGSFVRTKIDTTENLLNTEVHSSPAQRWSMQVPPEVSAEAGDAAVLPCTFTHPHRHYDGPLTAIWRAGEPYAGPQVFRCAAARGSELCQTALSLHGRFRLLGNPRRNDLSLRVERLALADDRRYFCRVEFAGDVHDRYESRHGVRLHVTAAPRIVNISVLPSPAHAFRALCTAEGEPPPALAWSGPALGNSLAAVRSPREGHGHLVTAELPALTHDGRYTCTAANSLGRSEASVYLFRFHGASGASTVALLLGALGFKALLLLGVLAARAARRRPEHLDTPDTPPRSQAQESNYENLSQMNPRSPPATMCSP

Sialic acid-binding Ig-like lectin 9 (Homo sapiens), sequence (Q9Y336 whole entry, the tested form may be a part): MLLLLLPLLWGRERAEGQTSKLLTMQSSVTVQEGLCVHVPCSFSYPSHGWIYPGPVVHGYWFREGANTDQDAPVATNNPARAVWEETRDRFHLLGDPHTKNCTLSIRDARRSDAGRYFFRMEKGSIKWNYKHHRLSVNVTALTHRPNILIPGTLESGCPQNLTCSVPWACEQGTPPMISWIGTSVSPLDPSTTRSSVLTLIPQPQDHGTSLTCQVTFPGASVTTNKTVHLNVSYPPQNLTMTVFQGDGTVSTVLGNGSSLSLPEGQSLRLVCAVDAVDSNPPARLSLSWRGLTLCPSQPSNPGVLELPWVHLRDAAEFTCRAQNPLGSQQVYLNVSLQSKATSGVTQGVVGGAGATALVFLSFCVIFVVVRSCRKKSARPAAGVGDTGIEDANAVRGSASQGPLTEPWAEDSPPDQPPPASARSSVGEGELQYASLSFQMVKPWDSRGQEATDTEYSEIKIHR
B-cell receptor CD22 (Homo sapiens), sequence (P20273 whole entry, the tested form may be a part): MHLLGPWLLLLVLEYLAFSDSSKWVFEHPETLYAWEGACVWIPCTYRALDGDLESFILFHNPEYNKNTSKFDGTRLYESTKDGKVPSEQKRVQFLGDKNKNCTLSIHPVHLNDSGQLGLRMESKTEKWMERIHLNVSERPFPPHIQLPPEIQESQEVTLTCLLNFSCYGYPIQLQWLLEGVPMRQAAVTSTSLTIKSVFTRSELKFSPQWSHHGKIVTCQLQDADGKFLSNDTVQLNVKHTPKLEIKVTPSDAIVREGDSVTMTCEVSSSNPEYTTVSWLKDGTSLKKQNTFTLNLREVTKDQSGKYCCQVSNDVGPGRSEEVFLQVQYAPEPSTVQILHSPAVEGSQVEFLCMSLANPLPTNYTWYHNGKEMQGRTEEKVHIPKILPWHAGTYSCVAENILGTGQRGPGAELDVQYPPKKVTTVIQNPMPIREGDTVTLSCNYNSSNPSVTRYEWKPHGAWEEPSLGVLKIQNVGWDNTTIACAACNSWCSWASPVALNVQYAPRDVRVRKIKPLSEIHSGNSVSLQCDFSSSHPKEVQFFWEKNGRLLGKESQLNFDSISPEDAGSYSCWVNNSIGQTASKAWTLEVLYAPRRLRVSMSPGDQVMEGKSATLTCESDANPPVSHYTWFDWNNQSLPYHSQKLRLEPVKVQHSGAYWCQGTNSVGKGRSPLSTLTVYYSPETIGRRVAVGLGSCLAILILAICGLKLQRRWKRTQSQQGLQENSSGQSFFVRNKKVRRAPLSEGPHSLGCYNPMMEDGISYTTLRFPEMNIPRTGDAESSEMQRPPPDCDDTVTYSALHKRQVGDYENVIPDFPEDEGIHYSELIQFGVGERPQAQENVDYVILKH
T2 sequence (Q9Y286 whole entry, the tested form may be a part): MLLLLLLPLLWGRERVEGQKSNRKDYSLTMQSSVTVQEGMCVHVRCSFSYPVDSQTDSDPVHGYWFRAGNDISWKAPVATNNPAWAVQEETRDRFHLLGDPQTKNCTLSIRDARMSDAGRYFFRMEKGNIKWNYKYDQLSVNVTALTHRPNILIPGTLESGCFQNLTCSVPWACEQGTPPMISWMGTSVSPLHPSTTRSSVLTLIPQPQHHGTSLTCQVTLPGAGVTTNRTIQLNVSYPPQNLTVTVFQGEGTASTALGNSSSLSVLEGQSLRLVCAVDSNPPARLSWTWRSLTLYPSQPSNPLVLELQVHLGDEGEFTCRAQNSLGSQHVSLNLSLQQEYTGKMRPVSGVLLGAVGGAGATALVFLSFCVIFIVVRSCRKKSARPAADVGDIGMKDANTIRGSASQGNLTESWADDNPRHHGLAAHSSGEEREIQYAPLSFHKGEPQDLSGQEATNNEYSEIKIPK

Compound	Activity [1]	Kd [2]	Kd [3]	Activity [4]	Activity [5]	Activity [6]	Activity [7]
CC(=O)N[C@H]1[C@H]([C@H](O)[C@H](O)CO)O[C@@](O[C@H]2[C@@H](O)[C@@H](CO)O[C@@H](O[C@H]3[C@H](O)[C@@H](O)[C@H](OCCCCCCN=[N+]=[N-])O[C@@H]3CO)[C@@H]2O)(C(=O)O)C[C@@H]1O				inactive	Active		
CC(=O)N[C@H]1[C@H](OCCCCCCN=[N+]=[N-])O[C@H](CO)[C@@H](O[C@@H]2O[C@H](CO)[C@H](O)[C@H](O[C@@H]3O[C@H](CO)[C@@H](O[C@@H]4O[C@H](CO)[C@H](O)[C@H](O[C@]5(C(=O)O)C[C@H](O)[C@@H](NC(C)=O)[C@H]([C@@H](O)[C@@H](CO)O[C@]6(C(=O)O)C[C@H](O)[C@@H](NC(C)=O)[C@H]([C@H](O)[C@H](O)CO)O6)O5)[C@H]4O)[C@H](O)[C@H]3NC(C)=O)[C@H]2O)[C@@H]1O				inactive			
CC(=O)N[C@H]1[C@H](OCCCCCCN=[N+]=[N-])O[C@H](CO)[C@@H](O[C@@H]2O[C@H](CO)[C@H](O)[C@H](O[C@@H]3O[C@H](CO)[C@@H](O)[C@@H](O[C@@H]4O[C@H](CO[C@]5(C(=O)O)C[C@H](O)[C@@H](NC(C)=O)[C@H]([C@H](O)[C@H](O)CO)O5)[C@H](O)[C@H](O[C@]5(C(=O)O)C[C@H](O)[C@@H](NC(C)=O)[C@H]([C@H](O)[C@H](O)CO)O5)[C@H]4O)[C@H]3NC(C)=O)[C@H]2O)[C@@H]1O						inactive	inactive
CC(=O)N[C@H]1[C@H]([C@@H](O)[C@@H](CO)O[C@]2(C(=O)O)C[C@H](O)[C@@H](NC(C)=O)[C@H]([C@@H](O)[C@@H](CO)O[C@]3(C(=O)O)C[C@H](O)[C@@H](NC(C)=O)[C@H]([C@H](O)[C@H](O)CO)O3)O2)O[C@@](O[C@H]2[C@@H](O)[C@@H](CO)O[C@@H](O[C@H]3[C@H](O)[C@@H](O)[C@H](OCCCCCCN=[N+]=[N-])O[C@@H]3CO)[C@@H]2O)(C(=O)O)C[C@@H]1O		48.7 nM					
CC(=O)N[C@H]1[C@H](OCCCCCCN=[N+]=[N-])O[C@H](CO)[C@@H](O[C@@H]2O[C@H](CO)[C@H](O)[C@H](O[C@]3(C(=O)O)C[C@H](O)[C@@H](NC(C)=O)[C@H]([C@@H](O)[C@@H](CO)O[C@]4(C(=O)O)C[C@H](O)[C@@H](NC(C)=O)[C@H]([C@@H](O)[C@@H](CO)O[C@]5(C(=O)O)C[C@H](O)[C@@H](NC(C)=O)[C@H]([C@H](O)[C@H](O)CO)O5)O4)O3)[C@H]2O)[C@@H]1O		54.1 nM					
CC(=O)N[C@H]1[C@H](OCCCCCCN=[N+]=[N-])O[C@H](CO)[C@@H](O[C@@H]2O[C@H](CO)[C@H](O)[C@H](O[C@@H]3O[C@H](CO)[C@@H](O)[C@@H](O[C@@H]4O[C@H](CO)[C@H](O)[C@H](O[C@@H]5O[C@H](CO)[C@@H](O)[C@@H](O[C@@H]6O[C@H](CO[C@]7(C(=O)O)C[C@H](O)[C@@H](NC(C)=O)[C@H]([C@H](O)[C@H](O)CO)O7)[C@H](O)[C@H](O)[C@H]6O)[C@H]5NC(C)=O)[C@H]4O)[C@H]3NC(C)=O)[C@H]2O)[C@@H]1O				inactive	Active	Active	

Next, values leading:

Activity [1]	Kd [2]	Kd [3]	Activity [4]	Activity [5]	Activity [6]	Activity [7]	Compound
Active	32.7 nM	60 nM					CC(=O)N[C@H]1[C@H]([C@@H](O)[C@@H](CO)O[C@]2(C(=O)O)C[C@H](O)[C@@H](NC(C)=O)[C@H]([C@H](O)[C@H](O)CO)O2)O[C@@](O[C@H]2[C@@H](O)[C@@H](CO)O[C@@H](O[C@H]3[C@H](O)[C@@H](O)[C@H](OCCCCCCN=[N+]=[N-])O[C@@H]3CO)[C@@H]2O)(C(=O)O)C[C@@H]1O
			Active	Active	Active		CC(=O)N[C@H]1[C@H]([C@H](O)[C@H](O)CO)O[C@@](OC[C@H]2O[C@@H](O[C@H]3[C@H](O)[C@@H](O)[C@H](OCCCCCCN=[N+]=[N-])O[C@@H]3CO)[C@H](O)[C@@H](O)[C@H]2O)(C(=O)O)C[C@@H]1O
Active	43.3 nM						CC(=O)N[C@H]1[C@H](OCCCCCCN=[N+]=[N-])O[C@H](CO)[C@@H](O[C@@H]2O[C@H](CO)[C@H](O)[C@H](O[C@]3(C(=O)O)C[C@H](O)[C@@H](NC(C)=O)[C@H]([C@@H](O)[C@@H](CO)O[C@]4(C(=O)O)C[C@H](O)[C@@H](NC(C)=O)[C@H]([C@H](O)[C@H](O)CO)O4)O3)[C@H]2O)[C@@H]1O
Active			inactive	Active			CC(=O)N[C@H]1[C@H](OCCCCCCN=[N+]=[N-])O[C@H](CO)[C@@H](O[C@@H]2O[C@H](CO)[C@H](O)[C@H](O[C@]3(C(=O)O)C[C@H](O)[C@@H](NC(C)=O)[C@H]([C@H](O)[C@H](O)CO)O3)[C@H]2O)[C@@H]1O
			inactive	Active	Active		CC(=O)N[C@H]1[C@H](OCCCCCCN=[N+]=[N-])O[C@H](CO)[C@@H](O[C@@H]2O[C@H](CO)[C@H](O)[C@H](O[C@@H]3O[C@H](CO)[C@@H](O)[C@@H](O[C@@H]4O[C@H](CO[C@]5(C(=O)O)C[C@H](O)[C@@H](NC(C)=O)[C@H]([C@H](O)[C@H](O)CO)O5)[C@H](O)[C@H](O)[C@H]4O)[C@H]3NC(C)=O)[C@H]2O)[C@@H]1O
Active	38.7 nM		Active	Active	inactive	Active	CC(=O)N[C@H]1[C@H](OCCCCCCN=[N+]=[N-])O[C@H](CO)[C@@H](O[C@@H]2O[C@H](CO[C@]3(C(=O)O)C[C@H](O)[C@@H](NC(C)=O)[C@H]([C@H](O)[C@H](O)CO)O3)[C@H](O)[C@H](O[C@]3(C(=O)O)C[C@H](O)[C@@H](NC(C)=O)[C@H]([C@H](O)[C@H](O)CO)O3)[C@H]2O)[C@@H]1O
				Active			CC(=O)N[C@H]1[C@H](OCCCCCCN=[N+]=[N-])O[C@H](CO)[C@@H](O[C@@H]2O[C@H](CO)[C@H](O)[C@H](O[C@]3(C(=O)O)C[C@H](O)[C@@H](NC(C)=O)[C@H]([C@H](O)[C@H](O)CO)O3)[C@H]2O)[C@@H]1O[C@@H]1O[C@@H](C)[C@@H](O)[C@@H](O)[C@@H]1O
				Active	inactive		CC(=O)N[C@H]1[C@H](OCCCCCCN=[N+]=[N-])O[C@H](CO)[C@@H](O[C@@H]2O[C@H](CO[C@]3(C(=O)O)C[C@H](O)[C@@H](NC(C)=O)[C@H]([C@H](O)[C@H](O)CO)O3)[C@H](O)[C@H](O[C@@H]3O[C@H](CO)[C@@H](O)[C@H](O)[C@H]3NC(C)=O)[C@H]2O)[C@@H]1O
Active	26.8 nM		Active		inactive	Active	CC(=O)N[C@H]1[C@H]([C@H](O)[C@H](O)CO)O[C@@](OC[C@H]2O[C@@H](O[C@H]3[C@H](O)[C@@H](O)[C@H](OCCCCCCN=[N+]=[N-])O[C@@H]3CO)[C@H](O)[C@@H](O[C@]3(C(=O)O)C[C@H](O)[C@@H](NC(C)=O)[C@H]([C@H](O)[C@H](O)CO)O3)[C@H]2O)(C(=O)O)C[C@@H]1O
